Measurements published in ChEMBL document CHEMBL1123120, “Synthesis and structure-activity relationships of a new series of antiarrhythmic agents: 4,4-disubstituted hexahydro-3H-pyrido[1,2-c]pyrimidin-3-ones and related compounds” (J Med Chem, 1985).

Key:
[1] = tested on: Canis familiaris; test: Antiarrhythmic activity in Beagle dogs following i.v. administration; minimum effective dose to suppress ventricular ectopic rate >/=25% for a minimum duration of 10 min.; assay type: functional, Canis lupus familiaris, Heart; conditions: for minimal effective dose: Canis lupus familiaris, Heart, iv, 10 min, read-out: MED
Method in brief: (§1)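 Beagles of either sex, pentobarbital 30 mg/kg i.v., had two-stage LAD coronary ligation; tested conscious about 24 h later if ectopic rate ≥130 beats/min, ectopic ≥75% of total rate, and controls within 10%. HCl salts given i.v. to at least two dogs: 5 mg/kg repeated every 15 min to 20 mg/kg max; if active, 1 mg/kg every 5 min to 6 mg/kg. Active means ectopic rate reduced ≥25% for ≥10 min.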

[2] = target: Muscarinic acetylcholine receptor (Rattus norvegicus) (UniProt P08482+P08483+P08485+P08911+P10980); test: Muscarinic acetylcholine receptor binding affinity in rat brain homogenate by [3H]quinuclidinylbenzilate displacement compared to disopyramide.; assay type: tissue-based
Method in brief: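 Whole male CD rat brain without cerebellum was homogenized and spun at 1000g. The supernatant was incubated with 0.15 nM [3H]QNB, with or without compound, 25 °C, 1 h. Three to six concentrations were run in triplicate, and IC50 came from log-probit analysis. Values are expressed as the ratio IC50(test)/IC50(disopyramide).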

[3] = tested on: Canis familiaris; test: Hemodynamic effect of 5 mg/kg of compound was assessed in Beagle dogs by decrease in mean arterial pressure; max dose administered was 29 mg/kg; assay type: functional, Canis lupus familiaris, Artery
Method in brief: (§2)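 Dogs of either sex were anesthetized with pentobarbital 30 mg/kg i.v. plus 5 mg/kg, then stabilized 30 min. Compound was given via right femoral vein. Where mean antiarrhythmic dose exceeded 5 mg/kg: 5 mg/kg over 5 min every 15 min until MAP fell 50% or 50 mg/kg cumulative. Otherwise: 1 mg/kg/min every 5 min up to 10 mg/kg. MAP was electronically averaged, with baseline the mean of four 5-min readings.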

[4] = tested on: Canis familiaris; test: Decrease in myocardial contractility was determined by monitoring the maximum rate of rise of ventricular pressure in 10 Beagle dogs at a dose of 10 mg/kg; assay type: functional, Canis lupus familiaris, Cardiac ventricle
[5] = organism: Cavia porcellus; test: Antimuscarinic activity in guinea pig ileum; assay type: functional; conditions: read-out: pA2 (converted)
Method in brief: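 Guinea pig ileum was held in modified Tyrode's gassed with 95% O2/5% CO2, pH 7.4, under 0.5 g tension and equilibrated 30 min. A cumulative acetylcholine curve was run, the tissue rinsed 10 min, and the curve repeated with antagonist at four concentrations at quarter-log steps. pA2 by Van Rossum; if noncompetitive, −log of the concentration cutting maximal response 50%. At least four experiments were run.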

[6] = organism: Canis familiaris; test: The mean effective dose to suppress ventricular ectopic rate >=25% for a minimum duration of 10 minutes was reported.; assay type: functional; conditions: Canis lupus familiaris, Cardiac ventricle, read-out: MED; method in brief: as §1
[7] = tested on: Canis familiaris; test: Hemodynamic effect of 5 mg/kg of compound was assessed in Beagle dogs by decrease in mean arterial pressure; max dose administered was 35 mg/kg; assay type: functional, Canis lupus familiaris, Artery; method in brief: as §2
[8] = tested on: Canis familiaris; test: Hemodynamic effect of 5 mg/kg of compound was assessed in Beagle dogs by decrease in mean arterial pressure; max dose administered was 50 mg/kg; assay type: functional, Canis lupus familiaris, Artery; method in brief: as §2
[9] = tested on: Canis familiaris; test: Hemodynamic effect of 1 mg/kg of compound was assessed in Beagle dogs by decrease in mean arterial pressure; max dose administered was 10 mg/kg; assay type: functional, Canis lupus familiaris, Artery; method in brief: as §2

| Structure (SMILES) | minimal effective dose [1] [mg/kg] | Muscarinic receptor affinity [2] | minimal effective dose [6] [mg/kg] | other results |
| --- | --- | --- | --- | --- |
| CC(C)N(CCC1(c2ccccc2)C(=O)N=CN2CCCCC21)C(C)C (centres undefined) | 20 | – | – | MED [1]: 10 mg/kg |
| CC(C)N(CCC1(c2ccccc2)C(=O)NC(c2ccccc2)N2CCCCC21)C(C)C (centres undefined) | 4 | 0.0434 | – | – |
| CC(C)N(CCC1(c2ccccc2Cl)C(=O)NCN2CCCCC21)C(C)C (centres undefined) | 7.5 | < 0.01 | – | – |
| CC(C)N(CC[C@]1(c2ccccc2)C(=O)N[C@@H](C)N2CCCC[C@@H]21)C(C)C | 10 | 0.0434 | – | – |
| CCC1=NC(=O)C(CCN(C(C)C)C(C)C)(c2ccccc2)C2CCCCN12 (centres undefined) | 12.5 | 0.0625 | – | – |
| CC(C)N(CCC(C(N)=O)(c1ccccc1)c1ccccn1)C(C)C (centres undefined) [DISOPYRAMIDE] | 10 | 1 | 10 | Decrease in MAP [3]: 57%; Decrease [4]: 56%; Kb [5]: 0.891 µM |
| CC(C)N(CC[C@]1(c2ccccc2)C(=O)N(C)CN2CCCC[C@@H]21)C(C)C | 7.5 | – | – | – |
| CC(C)N(CCC1(c2ccc(-c3ccccc3)cc2)C(=O)NCN2CCCCC21)C(C)C (centres undefined) | 5 | 0.0625 | – | – |
| CC(C)N(CCC1(c2ccccc2)C(=O)NCN2CCCCC21)C(C)C (centres undefined) | – | 0.0769 | 6 | Decrease in MAP [7]: 54% |
| CCC1NC(=O)C(CCN(C(C)C)C(C)C)(c2ccccc2)C2CCCCN12 (centres undefined) | 6 | 0.0909 | – | – |
| CC(C)N(CCC1(c2ccccc2Cl)C(=O)N=CN2CCCCC21)C(C)C (centres undefined) | 15 | 0.0125 | – | – |
| CC(C)N(CCC1(c2ccccc2)C(=O)N=C(c2ccccc2)N2CCCCC21)C(C)C (centres undefined) | 1 | 0.25 | – | – |
| CC1=NC(=O)C(CCN(C(C)C)C(C)C)(c2ccccc2)C2CCCCN12 (centres undefined) [ACTISOMIDE] | 9 | – | 9.1 | MED [1]: 10 mg/kg; Decrease [4]: 14%; Kb [5]: 13.2 µM; Decrease in MAP [8]: 3% |
| CC(C)N(CCC1(c2ccc(-c3ccccc3)cc2)C(=O)N=CN2CCCCC21)C(C)C (centres undefined) | 2.5 | 0.02 | 2.5 | Decrease in MAP [9]: 27% |
| CC(C)N(CCC1(c2ccccc2)C(=O)NC(C)N2CCCCC21)C(C)C (centres undefined) | 2.5 | < 0.05 | 2.5 | Decrease [4]: 21%; Kb [5]: 60.3 µM; Decrease in MAP [9]: 4% |
